Test [1] in a line: hit retest on RPL19A-GFP reporter strain – cell-based, S. cerevisiae, flow cytometry, cherry picks, mother/daughter gates, confirmation (AID 2270;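 active = GFP response below 50% of the DMSO control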). To be noted: 3 h, at 10 µM, stronger effect = lower value, 100 = same GFP as DMSO wells.
Test [2] is described as follows: yeast TOR pathway reporter LAP4-GFP change – cell-based, cherry picks, flow cytometry, mother/daughter gates, confirmation (AID 2271;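 active = GFP response above 150% of the DMSO control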;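 also: ratio of sample to DMSO plate mean so 100% equals DMSO level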). To be noted: S. cerevisiae LAP4-GFP strain, 3 h, at 10 µM, stronger effect = higher value, 100 means same as DMSO control. The method in brief: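 System: Alexa 633-stained baker's yeast GFP-fusion strain / Medium: synthetic complete (SC) yeast growth medium / Doses: compound at 10 µM, single point / Times: 3 h treatment at 30 °C with rotation / Detection: HT flow cytometry, GFP fluorescence channel / Benchmarks: DMSO-only negative wells, rapamycin 400 ng/mL positive wells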

A short description of test [3]: TOR pathway reporter MEP2-GFP, retest of hits – S. cerevisiae, flow cytometry GFP, cherry picks, confirmation (AID 2272;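 active = GFP response above 150% of the DMSO control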;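 also: ratio of well signal to plate DMSO mean so 100% equals DMSO level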). To be noted: S. cerevisiae MEP2-GFP strain, 3 h, at 10 µM, stronger effect = higher value. (Flow cytometry measures light scatter and fluorescence of single cells or particles in a stream.)
Test [4] can be described thus: yeast AGP1-GFP fluorescence change, single-dose – cell-based, flow cytometry, S. cerevisiae, cherry picks, confirmation (AID 2273).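 Also: median GFP channel fluorescence over the whole cell population gate.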 To be noted: S. cerevisiae AGP1-GFP strain, 3 h, at 10 µM.
A short description of test [5]: TOR pathway CIT2 reporter hit retest – S. cerevisiae, GFP fusion, cherry picks, mother/daughter gates, confirmation (AID 2274). To be noted: S. cerevisiae CIT2-GFP strain, flow cytometry, 3 h, at 10 µM, stronger effect = higher value.
[6] abbreviates: measured here: daughter cell gate.
[7] abbreviates: measured here: mother cell gate.
Where [8] appears, read: measured here: daughter cell gate response.
The mark [9] stands for this setting: measured here: mother cell gate response.

The structures appear in SMILES notation. Activity calls are given as the source filed them.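 The calls were made as follows, unless noted: active = GFP response above 150% of the DMSO level; inconclusive = fewer than 70 events counted for a yeast strain; inactive = the rest.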

With `Cc1noc2ncnc(Sc3ccc(Cl)cc3)c12`, the GFP response vs DMSO in test [1] was 96.6% (inactive); in test [1] (setting [6]), 94.9%; in test [1] (setting [7]), 97.2%; in test [3], 102% (inactive). In addition, the GFP response relative to DMSO in test [2] is 140% (inactive); in test [2] (setting [8]), 130%; in test [2] (setting [9]), 141%. For the same molecule, the GFP response, % of DMSO in test [4] was 94.7% (inactive); in test [5], 104% (inactive); in test [5] (setting [6]) it was 101%; in test [5] (setting [7]), 102%.
`CCOC(=O)CNc1c(-c2ccc(OC)cc2)nc2ccc(Cl)cn12`: the GFP response vs DMSO was 100% (inactive) in test [1], 98.4% in test [1] (setting [6]), 101% in test [1] (setting [7]) and 97.8% (inactive) in test [3]. Also, the results for the GFP response relative to DMSO in test [2], in test [2] (setting [8]) and in test [2] (setting [9]) were 99.8% (inactive), 98.7% and 102%, respectively. The GFP response, % of DMSO in test [4] is 99.2% (inactive); in test [5], 95.2% (inactive); in test [5] (setting [6]) it was 93.2%; in test [5] (setting [7]), 93.4%.
Regarding `Cc1cccc(NC(=O)c2nc(S(=O)(=O)Cc3ccccc3)ncc2Cl)c1`, the GFP response vs DMSO was 93.1% (inactive) in test [1], 92.7% in test [1] (setting [6]), 91.4% in test [1] (setting [7]) and 108% (inactive) in test [3]. Moreover, the GFP response relative to DMSO in test [2] was 136% (inactive); in test [2] (setting [8]) it was 128%; in test [2] (setting [9]), 137%. Besides, the GFP response, % of DMSO in test [4] is 116% (inactive); in test [5], 93.1% (inactive); in test [5] (setting [6]), 88.7%; in test [5] (setting [7]) it was 90.4%.
Take `COc1cc(C(O)P(=O)(OCC(C)C)OCC(C)C)cc(OC)c1OC` (stereo not drawn): the GFP response vs DMSO in test [1] was 99.5% (inactive); in test [1] (setting [6]) it was 99.8%; in test [1] (setting [7]) it was 99.7%; in test [3], 104% (inactive). The GFP response relative to DMSO is 100% (inactive) in test [2], 102% in test [2] (setting [8]) and 98.5% in test [2] (setting [9]). The GFP response, % of DMSO in test [4] was 100% (inactive); in test [5], 101% (inactive); in test [5] (setting [6]), 100%; in test [5] (setting [7]), 99.1%.
Regarding `O=C(Nc1ccccc1C(F)(F)F)c1cc(-c2ccc(O)cc2)on1`, the GFP response vs DMSO is 98.8% (inactive) in test [1], 97% in test [1] (setting [6]), 99.2% in test [1] (setting [7]) and 102% (inactive) in test [3]. Besides, the GFP response relative to DMSO in test [2] was 108% (inactive); in test [2] (setting [8]), 102%; in test [2] (setting [9]), 108%. In addition, the GFP response, % of DMSO in test [4] was 94% (inactive); in test [5] it was 101% (inactive); in test [5] (setting [6]) it was 98.3%; in test [5] (setting [7]) it was 98%.
`CCOc1ccc(N2C(=O)CC(Sc3nccc(C)n3)C2=O)cc1` (stereo not drawn): the GFP response vs DMSO in test [1] was 97.3% (inactive); in test [1] (setting [6]) it was 99.3%; in test [1] (setting [7]) it was 97.3%; in test [3], 103% (inactive). The figures for the GFP response relative to DMSO in test [2], in test [2] (setting [8]) and in test [2] (setting [9]) were 97.7% (inactive), 97.5% and 97.4%, respectively. Also, the GFP response, % of DMSO was 102% (inactive) in test [4], 100% (inactive) in test [5], 97.6% in test [5] (setting [6]) and 102% in test [5] (setting [7]).
Consider `O=C(CCS(=O)(=O)Cc1ccccc1F)NCCc1ccc(Cl)cc1`, for which the GFP response vs DMSO in test [1] was 97.8% (inactive); in test [1] (setting [6]) it was 102%; in test [1] (setting [7]), 93.7%; in test [3] it was 101% (inactive). Moreover, the GFP response relative to DMSO in test [2] was 101% (inactive); in test [2] (setting [8]), 99%; in test [2] (setting [9]) it was 101%. Also, the GFP response, % of DMSO in test [4] was 99.1% (inactive); in test [5], 100% (inactive); in test [5] (setting [6]) it was 99.3%; in test [5] (setting [7]) it was 99.3%.
Take `Cc1ccc(NC(=O)c2nc(S(=O)(=O)Cc3ccccc3)ncc2Cl)cc1`: the GFP response vs DMSO in test [1] is 92% (inactive); in test [1] (setting [6]), 92.5%; in test [1] (setting [7]) it was 89.8%; in test [3], 95.7% (inactive). The GFP response relative to DMSO was 141% (inactive) in test [2], 134% in test [2] (setting [8]) and 140% in test [2] (setting [9]). Besides, the GFP response, % of DMSO in test [4] was 100% (inactive); in test [5], 90% (inactive); in test [5] (setting [6]), 89.9%; in test [5] (setting [7]), 85.8%.
With `N#C/C(=C\c1ccccn1)c1nc2ccccc2s1`, the GFP response vs DMSO is 170% (inactive) in test [1], 158% in test [1] (setting [6]), 172% in test [1] (setting [7]) and 1020% (active) in test [3]. Also, the GFP response relative to DMSO in test [2] was 584% (active); in test [2] (setting [8]) it was 464%; in test [2] (setting [9]) it was 589%. Further, the GFP response, % of DMSO in test [4] is 205% (active); in test [5], 506% (active); in test [5] (setting [6]), 433%; in test [5] (setting [7]) it was 496%.
For `CCOc1cc(/C=C2\N=C(C)OC2=O)cc(Br)c1OCCc1ccccc1`, the GFP response vs DMSO is 100% (inactive) in test [1], 99.8% in test [1] (setting [6]), 101% in test [1] (setting [7]) and 99.5% (inactive) in test [3]. In addition, the results for the GFP response relative to DMSO in test [2], in test [2] (setting [8]) and in test [2] (setting [9]) were 102% (inactive), 95% and 103%, respectively. For the same molecule, the GFP response, % of DMSO was 97.3% (inactive) in test [4], 92.1% (inactive) in test [5], 92.7% in test [5] (setting [6]) and 88.6% in test [5] (setting [7]).
For `Cc1cccc(Sc2ccc([N+](=O)[O-])cc2[N+](=O)[O-])n1`, the GFP response vs DMSO in test [1] is 102% (inactive); in test [1] (setting [6]), 100%; in test [1] (setting [7]), 102%; in test [3] it was 104% (inactive). Moreover, the GFP response relative to DMSO is 97.4% (inactive) in test [2], 100% in test [2] (setting [8]) and 98.3% in test [2] (setting [9]). In addition, the GFP response, % of DMSO in test [4] was 101% (inactive); in test [5], 100% (inactive); in test [5] (setting [6]), 101%; in test [5] (setting [7]), 99.8%.
Turning to `C/C(CC(=O)Nc1cc(C)ccn1)=N\NC(=O)c1cccc(F)c1`, the GFP response vs DMSO is 98.6% (inactive) in test [1], 97.5% in test [1] (setting [6]), 98.7% in test [1] (setting [7]) and 100% (inactive) in test [3]. Further, the GFP response relative to DMSO is 97.4% (inactive) in test [2], 97.2% in test [2] (setting [8]) and 99.3% in test [2] (setting [9]). Further, the GFP response, % of DMSO in test [4] is 94.1% (inactive); in test [5], 93.9% (inactive); in test [5] (setting [6]), 94.8%; in test [5] (setting [7]), 93.4%.
In the case of `CCCN1C(=O)c2cccc3c(N4CCCCC4)ccc(c23)C1=O`, the GFP response vs DMSO was 98.7% (inactive) in test [1], 99.8% in test [1] (setting [6]), 98.2% in test [1] (setting [7]) and 103% (inactive) in test [3]. Also, the GFP response relative to DMSO in test [2] was 98.9% (inactive); in test [2] (setting [8]), 101%; in test [2] (setting [9]), 99.5%. Moreover, the GFP response, % of DMSO in test [4] is 104% (inactive); in test [5], 103% (inactive); in test [5] (setting [6]), 105%; in test [5] (setting [7]), 103%.
